Measured values: ChEMBL document CHEMBL1122285, “New myocardial imaging agents: stabilization of radioiodine as a terminal vinyl iodide moiety on tellurium fatty acids” (J Med Chem, 1983)
Where “and” joins values, the source holds several entries; their conditions need not be identical. Identical values can stand only once.

Columns and labels:
Rattus norvegicus [1] = assay: Tested for distribution of radioactivity of tellurium-123 in kidney of rat after 5 min of intravenous administration; assay type: ADME, organism-based; settings: in vivo
In short: (§1)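 123mTe-labelled fatty acid (sp act ~20 mCi/mmol), ~6.8–8.4 μCi per rat, was given by lateral tail vein in 0.5 mL 6% BSA with 10% final ethanol to ether-anaesthetised Fischer 344 rats, four per time point. Tissue activity is expressed as mean % injected dose/g (range) against injectate standards.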

Rattus norvegicus [2] = assay: Tested for distribution of radioactivity of iodine 125 in lungs of rat after 3 days of intravenous administration; assay type: ADME, organism-based, Lung; settings: in vivo, 72 h
In short: (§2)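 Fischer 344 rats, four per time point, under ether anaesthesia. Each received ~8.6 μCi of 125I-labelled fatty acid (sp act ~20 mCi/mmol) by lateral tail vein in 0.5 mL 6% bovine serum albumin with 10% final ethanol, filtered before injection. Percent injected dose/g was calculated against injectate standards and reported as mean (range). Thyroid weight was taken as body weight × 7.5 mg/100 g.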

Rattus norvegicus [3] = assay: Tested for distribution of radioactivity of iodine 125 in blood of rat after 5 min of intravenous administration; assay type: ADME, organism-based; settings: in vivo; in short: as §2
Rattus norvegicus [4] = assay: Tested for distribution of radioactivity iodine 125 in heart of rat after 30 min of intravenous administration (value in parentheses indicates range); assay type: ADME, organism-based; settings: in vivo, 0.5 h; in short: as §2
Rattus norvegicus [5] = assay: Tested for distribution of radioactivity of tellurium-123 in blood of rat after 30 min of intravenous administration; assay type: ADME, organism-based; settings: in vivo, 0.5 h; in short: as §1
Rattus norvegicus [6] = assay: Tested for distribution of radioactivity of tellurium-123 in heart of rat after 60 min of intravenous administration; assay type: ADME, organism-based; settings: in vivo, 1 h; in short: as §1
Rattus norvegicus [7] = assay: Tested for distribution of radioactivity of iodine 125 in thyroid of rat after 30 min of intravenous administration; assay type: ADME, organism-based, Thyroid gland; settings: in vivo, 0.5 h; in short: as §2
Rattus norvegicus [8] = assay: Tested for distribution of radioactivity of tellurium-123 in heart of rat after 5 min of intravenous administration; assay type: ADME, organism-based; settings: in vivo; in short: as §1
Rattus norvegicus [9] = assay: Tested for distribution of radioactivity of iodine 125 in kidney of rat after 3 days of intravenous administration; assay type: ADME, organism-based; settings: in vivo, 72 h; in short: as §2
Rattus norvegicus [10] = assay: Tested for distribution of radioactivity of iodine 125 in kidney of rat after 2 hours of intravenous administration; assay type: ADME, organism-based; settings: in vivo; in short: as §2
Rattus norvegicus [11] = assay: Tested for distribution of radioactivity of iodine 125 in liver of rat after 4 hr of intravenous administration; assay type: ADME, organism-based; settings: in vivo; in short: as §2
Rattus norvegicus [12] = assay: Tested for distribution of radioactivity of tellurium-123 in liver of rat after 5 min of intravenous administration; assay type: ADME, organism-based; settings: in vivo; in short: as §1
Rattus norvegicus [13] = assay: Tested for distribution of radioactivity of tellurium-123 in blood of rat after 5 min of intravenous administration; assay type: ADME, organism-based; settings: in vivo; in short: as §1
Rattus norvegicus [14] = assay: Tested for distribution of radioactivity iodine 125 in heart of rat after 3 days intravenous administration; assay type: ADME, organism-based; settings: in vivo, 72 h; in short: as §2
Rattus norvegicus [15] = assay: Tested for distribution of radioactivity of iodine 125 in lungs of rat after 30 min of intravenous administration; assay type: ADME, organism-based, Lung; settings: in vivo, 0.5 h; in short: as §2
Rattus norvegicus [16] = assay: Tested for distribution of radioactivity of iodine 125 in lungs of rat after 5 min of intravenous administration; assay type: ADME, organism-based, Lung; settings: in vivo; in short: as §2
Rattus norvegicus [17] = assay: Tested for distribution of radioactivity of iodine 125 in heart of rat after 5 min of intravenous administration; assay type: ADME, organism-based; settings: in vivo; in short: as §2
Rattus norvegicus [18] = assay: Tested for distribution of radioactivity of iodine 125 in liver of rat after 30 min of intravenous administration; assay type: ADME, organism-based; settings: in vivo, 0.5 h; in short: as §2
Rattus norvegicus [19] = assay: Tested for distribution of radioactivity iodine 125 in heart of rat after 4 hours of intravenous administration; assay type: ADME, organism-based; settings: in vivo; in short: as §2
Rattus norvegicus [20] = assay: Tested for distribution of radioactivity of iodine 125 in thyroid of rat after 60 min of intravenous administration; assay type: ADME, organism-based, Thyroid gland; settings: in vivo, 1 h; in short: as §2
Rattus norvegicus [21] = assay: Tested for distribution of radioactivity of tellurium-123 in lungs of rat after 60 min of intravenous administration; assay type: ADME, organism-based, Lung; settings: in vivo, 1 h; in short: as §1
Rattus norvegicus [22] = assay: Tested for distribution of radioactivity of tellurium-123 in blood of rat after 60 min of intravenous administration; assay type: ADME, organism-based; settings: in vivo, 1 h; in short: as §1
Rattus norvegicus [23] = assay: Tested for distribution of radioactivity of tellurium-123 in heart of rat after 30 min of intravenous administration; assay type: ADME, organism-based; settings: in vivo, 0.5 h; in short: as §1
Rattus norvegicus [24] = assay: Tested for distribution of radioactivity of iodine 125 in lungs of rat after 2 hours of intravenous administration; assay type: ADME, organism-based, Lung; settings: in vivo; in short: as §2
Rattus norvegicus [25] = assay: Tested for distribution of radioactivity of tellurium-123 in kidney of rat after 30 min of intravenous administration; assay type: ADME, organism-based; settings: in vivo, 0.5 h; in short: as §1
Rattus norvegicus [26] = assay: Tested for distribution of radioactivity of tellurium-123 in liver of rat after 60 min of intravenous administration; assay type: ADME, organism-based; settings: in vivo, 1 h; in short: as §1
Rattus norvegicus [27] = assay: Tested for distribution of radioactivity of iodine 125 in blood of rat after 3 days of intravenous administration; assay type: ADME, organism-based; settings: in vivo, 72 h; in short: as §2
Rattus norvegicus [28] = assay: Tested for distribution of radioactivity of iodine 125 in blood of rat after 60 min of intravenous administration; assay type: ADME, organism-based; settings: in vivo, 1 h; in short: as §2
Rattus norvegicus [29] = assay: Tested for distribution of radioactivity of iodine 125 in blood of rat after 4 hours of intravenous administration; assay type: ADME, organism-based; settings: in vivo; in short: as §2
Rattus norvegicus [30] = assay: Tested for distribution of radioactivity of iodine 125 in liver of rat after 3 days of intravenous administration; assay type: ADME, organism-based; settings: in vivo, 72 h; in short: as §2
Rattus norvegicus [31] = assay: Tested for distribution of radioactivity of iodine 125 in kidney of rat after 5 min of intravenous administration; assay type: ADME, organism-based; settings: in vivo; in short: as §2
Rattus norvegicus [32] = assay: Tested for distribution of radioactivity of iodine 125 in lungs of rat after 60 min of intravenous administration; assay type: ADME, organism-based, Lung; settings: in vivo, 1 h; in short: as §2
Rattus norvegicus [33] = assay: Tested for distribution of radioactivity of tellurium-123 in kidney of rat after 60 min of intravenous administration; assay type: ADME, organism-based; settings: in vivo, 1 h; in short: as §1
Rattus norvegicus [34] = assay: Tested for distribution of radioactivity of tellurium-123 in lungs of rat after 5 min of intravenous administration; assay type: ADME, organism-based, Lung; settings: in vivo; in short: as §1
Rattus norvegicus [35] = assay: Tested for distribution of radioactivity iodine 125 in heart of rat after 60 min of intravenous administration; assay type: ADME, organism-based; settings: in vivo, 1 h; in short: as §2
Rattus norvegicus [36] = assay: Tested for distribution of radioactivity of iodine 125 in liver of rat after 5 min of intravenous administration; assay type: ADME, organism-based; settings: in vivo; in short: as §2
Rattus norvegicus [37] = assay: Tested for distribution of radioactivity of iodine 125 in thyroid of rat after 5 min of intravenous administration; assay type: ADME, organism-based, Thyroid gland; settings: in vivo; in short: as §2
Rattus norvegicus [38] = assay: Tested for distribution of radioactivity of iodine 125 in liver of rat after 2 hr of intravenous administration; assay type: ADME, organism-based; settings: in vivo; in short: as §2
Rattus norvegicus [39] = assay: Tested for distribution of radioactivity of iodine 125 in blood of rat after 2 hour of intravenous administration; assay type: ADME, organism-based; settings: in vivo; in short: as §2
Rattus norvegicus [40] = assay: Tested for distribution of radioactivity of tellurium-123 in lungs of rat after 30 min of intravenous administration; assay type: ADME, organism-based, Lung; settings: in vivo, 0.5 h; in short: as §1
Rattus norvegicus [41] = assay: Tested for distribution of radioactivity of tellurium-123 in liver of rat after 30 min of intravenous administration; assay type: ADME, organism-based; settings: in vivo, 0.5 h; in short: as §1
Rattus norvegicus [42] = assay: Tested for distribution of radioactivity of iodine 125 in kidney of rat after 30 min of intravenous administration; assay type: ADME, organism-based; settings: in vivo, 0.5 h; in short: as §2
Rattus norvegicus [43] = assay: Tested for distribution of radioactivity of iodine 125 in kidney of rat after 4 hours of intravenous administration; assay type: ADME, organism-based; settings: in vivo; in short: as §2
[44] = Tested for distribution of radioactivity of iodine 125 in kidney of rat after 60 min of intravenous administration; assay type: ADME; settings: in vivo, 1 h; in short: as §2
Rattus norvegicus [45] = assay: Tested for distribution of radioactivity of iodine 125 in liver of rat after 60 min of intravenous administration; assay type: ADME, organism-based; settings: in vivo, 1 h; in short: as §2
Rattus norvegicus [46] = assay: Tested for distribution of radioactivity in heart of rat after 2 hours of intravenous administration; assay type: ADME, organism-based; settings: in vivo; in short: as §2
Rattus norvegicus [47] = assay: Tested for distribution of radioactivity of iodine 125 in blood of rat after 30 min of intravenous administration; assay type: ADME, organism-based; settings: in vivo, 0.5 h; in short: as §2

O=C(O)CCCCCCCCCCC[Te]CCC/C=C\I
Injected dose/g (Rattus norvegicus [1]): 1.46% and 1.54%
Injected dose/g (Rattus norvegicus [2]): 0.1%
Injected dose/g (Rattus norvegicus [3]): 0.15%
Injected dose/g (Rattus norvegicus [4]): 1.52%
Injected dose/g (Rattus norvegicus [5]): 0.84%
Injected dose/g (Rattus norvegicus [6]): 1.92% and 0.83%
Injected dose/g (Rattus norvegicus [7]): 5.64%
Injected dose/g (Rattus norvegicus [8]): 2.09%
Injected dose/g (Rattus norvegicus [9]): 0.08%
Injected dose/g (Rattus norvegicus [10]): 0.96%
Injected dose/g (Rattus norvegicus [11]): 1.95%
Injected dose/g (Rattus norvegicus [12]): 7.78% and 8.26%
Injected dose/g (Rattus norvegicus [13]): 0.32% and 0.25%
Injected dose/g (Rattus norvegicus [14]): 0.09%
Injected dose/g (Rattus norvegicus [15]): 0.89%
Injected dose/g (Rattus norvegicus [16]): 0.92%
Injected dose/g (Rattus norvegicus [17]): 1.46%
Injected dose/g (Rattus norvegicus [18]): 5.32%
Injected dose/g (Rattus norvegicus [19]): 0.76%
Injected dose/g (Rattus norvegicus [20]): 13.41%
Injected dose/g (Rattus norvegicus [21]): 1% and 1.49%
Injected dose/g (Rattus norvegicus [22]): 0.95%
Injected dose/g (Rattus norvegicus [23]): 1.98%
Injected dose/g (Rattus norvegicus [24]): 0.81%
Injected dose/g (Rattus norvegicus [25]): 1.73% and 1.62%
Injected dose/g (Rattus norvegicus [26]): 4.49%
Injected dose/g (Rattus norvegicus [27]): 0.03%
Injected dose/g (Rattus norvegicus [28]): 0.69%
Injected dose/g (Rattus norvegicus [29]): 0.65%
Injected dose/g (Rattus norvegicus [30]): 0.09%
Injected dose/g (Rattus norvegicus [31]): 1.01%
Injected dose/g (Rattus norvegicus [32]): 1.02%
Injected dose/g (Rattus norvegicus [33]): 1.85%
Injected dose/g (Rattus norvegicus [34]): 0.91%
Injected dose/g (Rattus norvegicus [35]): 1.81%
Injected dose/g (Rattus norvegicus [36]): 8.78%
Injected dose/g (Rattus norvegicus [37]): 1.62%
Injected dose/g (Rattus norvegicus [38]): 2.45%
Injected dose/g (Rattus norvegicus [39]): 0.68%
Injected dose/g (Rattus norvegicus [40]): 1.03%
Injected dose/g (Rattus norvegicus [41]): 5.53%
Injected dose/g (Rattus norvegicus [42]): 1.04%
Injected dose/g (Rattus norvegicus [43]): 0.93%
Injected dose/g [44]: 1.15%
Injected dose/g (Rattus norvegicus [45]): 4.39%
Injected dose/g (Rattus norvegicus [46]): 1.03%
Injected dose/g (Rattus norvegicus [47]): 0.61%
